Experiments:
MCF7 [1] = assay: Cytotoxic activity against human MCF-7 cells; assay type: cell-based
Leishmania amazonensis [2] = assay: Antileishmanial activity against leishmania amazonensis promastigotes stage; assay type: functional
Plasmodium falciparum [3] = assay: Antiplasmodial activity for Plasmodium falciparum F32; assay type: functional
Method in brief: (§1)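 Tested against P. falciparum strains FcB1 and F32, with chloroquine as the positive control. Values are means ± SD from independent experiments.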

MCF7 [4] = assay: Ratio of cytotoxic activity against human MCF-7 cells to that of antiplasmodial activity against Plasmodium falciparum FcB1; assay type: functional
Method in brief: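 Cytotoxic activity on the MCF7 human tumour line divided by antiplasmodial activity on P. falciparum FcB1.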

Leishmania amazonensis [5] = assay: Antileishmanial activity against leishmania amazonensis axenic amastigotes stage; assay type: functional
Plasmodium falciparum [6] = assay: Antiplasmodial activity for Plasmodium falciparum FcB1; assay type: functional; method in brief: as §1

Row | SMILES | Activity (MCF7 [1]) [µM] | Activity (Leishmania amazonensis [2]) [µM] | Activity (Plasmodium falciparum [3]) [µM] | Ratio (MCF7 [4]) | Activity (Leishmania amazonensis [5]) [µM] | Activity (Plasmodium falciparum [6]) [µM]
1 | CCCCCCCC/C=C\CCCCCC[C@@H]1C(=O)O[C@@H](C)[C@H]1O | 65.9 | 111 | 57.6 | 2.1 | 129 | 27.5
2 | COc1cccc2c1C(=O)c1c(O)c3c(c(O)c1C2=O)C[C@@](O)(C(=O)CO)C[C@@H]3O[C@H]1C[C@H](N)[C@H](O)[C@H](C)O1 [DOXORUBICIN] | 0.4 | – | – | – | – | –
3 | C=C/C(C)=C/C[C@]1(C)[C@H](C)C[C@H](O)[C@@]23C(=C[C@@H](OC(=O)C(C)CC)C[C@@H]12)C(OC(C)=O)OC3OC(C)=O (some centres not stated) | 0.85 | 11 | 0.57 | 1.3 | 10.5 | 0.59
4 | C=C/C(C)=C/C[C@]1(C)[C@H](C)C[C@H](OC)[C@@]2(C=O)C(C=O)=C[C@H](OC(=O)C(C)CC)C[C@@H]12 (some centres not stated) | 9.6 | 50.9 | 6.04 | 2.7 | 30.3 | 3.79
5 | C[C@@H]1[C@H](O)[C@@H](C)/C=C/C=C/C=C/C=C/C=C/C=C/C=C/[C@H](O[C@@H]2O[C@H](C)[C@@H](O)[C@H](N)[C@@H]2O)C[C@@H]2O[C@](O)(C[C@@H](O)C[C@@H](O)[C@H](O)CC[C@@H](O)C[C@@H](O)CC(=O)O[C@H]1C)C[C@H](O)[C@H]2C(=O)O [AMPHOTERICIN B] | – | 0.3 | – | – | 0.3 | –
6 | C=C/C(C)=C/C[C@]1(C)[C@H](C)C[C@H](O)[C@@]23C(=C[C@H](OC(=O)C(C)CC)C[C@@H]12)C(OC(C)=O)OC3OC(C)=O (some centres not stated) | 1.54 | 11.1 | 0.62 | 2.2 | 5.98 | 0.54
7 | CCN(CC)CCCC(C)Nc1ccnc2cc(Cl)ccc12 (configuration not stated) [CHLOROQUINE] | – | – | 0.06 | – | – | 0.145
8 | C=C/C(C)=C/C[C@]1(C)[C@H](C)C[C@H](OC(=O)c2ccccc2)[C@@]23C(=C[C@H](OC(=O)C(C)CC)C[C@@H]12)C(OC(C)=O)OC3OC(C)=O (some centres not stated) | 27.3 | >200 | 4.66 | 4.6 | >200 | 5.35
9 | C=C/C(C)=C/C[C@]1(C)[C@H](C)C[C@H](OC(=O)c2ccccc2)[C@@]23C(=C[C@H](OC(=O)C(C)C)C[C@@H]12)C(OC(C)=O)OC3OC(C)=O (some centres not stated) | 17.8 | >200 | 4.44 | 3.1 | >200 | 6.08
10 | C=C/C(C)=C/C[C@]1(C)[C@H](C)C[C@H](OC)[C@@]23C(=C[C@H](OC(=O)C(C)CC)C[C@@H]12)C(OC(C)=O)OC3OC(C)=O (some centres not stated) | 4.38 | 10.9 | 0.58 | 6.8 | 47.4 | 0.66
